Assay: Toxicity liver stage against HepG2, at 10uM
Format: cell-based
Parameters: test concentration 10 uM, cell line HepG2-A16-CD81EGFP
Details: human, HepG2-A16-CD81EGFP cells; read-out: INHIBITION
Procedure, shortened: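 Uninfected HepG2-A16-CD81EGFP cells, 3 × 10^3 per well, 1536-well, plated on prespotted compound at 10 μM final, parasite-free screening media added to match infected plates; puromycin 10 μM positive, DMSO 0.5% negative; run in parallel with 48 h PbLuc assay at 37 °C, 5% CO2; viability by CellTiter-Glo luminescence, normalized to controls.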

Structure (SMILES) | cytotoxicity at 10 µM
CCOc1cc(CNc2nnn(C)n2)ccc1OCc1ccc(Cl)cc1 | 6.04%
CCN(CC)CCNC(=O)CCc1c(C)nn(-c2ccc(Cl)cc2)c1C | -5.93%
O=C1CSC(c2ccsc2)c2c(n(C3CCCC3)[nH]c2=O)N1 (configuration not stated) | -11.6%
COCCn1ccc2c(C(=O)NC3CN4CCC3CC4)cccc21 (configuration not stated) | -51.6%
COc1cn(CC(N)=O)c(CSc2nccc(C)n2)cc1=O | -12.1%
N#Cc1cccnc1OC1CCN(S(=O)(=O)c2ccc(F)c(Cl)c2)CC1 | 6.27%
Cc1nc(N(C)C)nc(C)c1NC(=O)c1ccccc1F | 41.7%
Cc1ccc(NC(=O)c2nc3c(s2)CCCN3C(C)C)cn1 | 0.93%
Cc1cc(=O)n(CC(=O)NC(C)C)c(Nc2ccc(F)c(C)c2)n1 | 7.97%
CC(=O)Cn1nc(-c2ccccc2F)ccc1=O | 0.477%
CN(c1ncc(C(=O)NCc2ccccc2)c(N)n1)C1CCCCC1 | -4.31%
CC(C)CN1CCN(C(=O)c2[nH]nnc2Nc2ccccc2F)CC1 | 18.7%
Cc1ccnn1CC(=O)Nc1cc(-c2ccncc2)[nH]n1 | -4.34%
Cn1ccnc1-c1nc(NC2CCCC2)ncc1-c1cccc(F)c1 | 14.1%
O=C(COc1ccccc1F)N1CCCCC1c1ccn2ccnc2n1 (configuration not stated) | -8.52%
O=C(c1cncs1)N1CCC(Cc2cnc3[nH]ccc3c2)CC1 | -3.94%
Cc1ccccc1-c1cncc(C2CCN(C3CCOCC3)CC2)n1 | -2.81%
O=C(C1CCCC1)N1CCCC(c2cccc(-n3ccnc3)n2)C1 (configuration not stated) | -5.52%
c1ccc(C2=NOC3(CCN(Cc4c[nH]c5ccccc45)CC3)C2)cc1 | 3.93%
Cc1cc(C(=O)NCC(F)(F)F)c2c(C3CCNCC3)noc2n1 | 10.4%
Cc1ccc(-n2nnnc2SCN2CCCCC2=O)cc1C | -46.6%

Structure (SMILES) | cytotoxicity at 10 µM
Cc1cnn(CC2CN(c3ncnc4c3CCC4)CCO2)c1 (configuration not stated) | 56.5%
CC(C)COc1cncc(NCc2nnc3ccccn23)n1 | 13.1%
CC(Cc1cccc(Cl)c1)NC(=O)NCc1ncnn1C (configuration not stated) | 8.52%
CC(c1ccc(F)cc1F)N1CCN(CCN2CCCC2=O)CC1 (configuration not stated) | -5.61%
COc1ccc(C2CCN(CCCC#N)CC2)cc1 | -9.89%
O=C(NCc1nnc2ccccn12)N1CCOC(c2cccs2)C1 (configuration not stated) | 1.64%
CC(C)c1ncc2c(n1)CN(c1ncnc3[nH]ccc13)CC2 | -3.28%
N#Cc1ccccc1N1CCCN(CC(=O)Nc2ccccc2Cl)CC1 | 1.11%
Fc1ccc(CNCc2nnc3n2CC(C(F)(F)F)CC3)c(F)c1 (configuration not stated) | 0.411%
CCCn1cc(CNCC(c2ccc(C)s2)N2CCOCC2)cn1 (configuration not stated) | -0.248%
COc1cc(CNC(C)c2cccc(Cl)c2)cc(OC)c1OC (configuration not stated) | 5.02%
CCC(CNC(=O)c1ccccc1OC)N1CCc2ccccc2C1 (configuration not stated) | 12%
CN(CCCc1n[nH]c(N)c1C#N)C(=O)Nc1cc(Cl)cc(Cl)c1 | 11.1%
Cc1cccc(C(C)NCC2CCS(=O)(=O)CC2)c1 (configuration not stated) | -2.67%
OCc1cc2ccccc2nc1NCC1CCN(CC(F)(F)F)C1 (configuration not stated) | -55.7%
CCNC(=O)N(C)C(c1cccnc1)C(C)C (configuration not stated) | -10.2%
CSCc1cc(F)ccc1CNCc1ncc[nH]1 | 11.5%
CN1CCN(c2ccccc2NC(=O)NCCc2ccccc2)CC1 | -4.63%
CC(NCc1cccs1)c1ccc(OCc2nccn2C)cc1 (configuration not stated) | -7.88%
CC1CN(C(=O)c2cscn2)c2ccccc2S1 (configuration not stated) | 6.43%
Cc1ncc2c(n1)CCCC2NC(=O)c1ccccc1Cn1cncn1 (configuration not stated) | -24.4%

Structure (SMILES) | cytotoxicity at 10 µM
CC(C)CC(C)N(C)C(=O)CCn1cccn1 (configuration not stated) | 0.395%
O=C(Cc1ccsc1)N1C[C@H]2CCC[C@@]2(COCc2ccccn2)C1 | -102%
c1csc(COC[C@H]2CCC[C@]23CN(Cc2ccoc2)CCO3)n1 | -67.3%
O=c1[nH][nH]cc1-c1ccnc(NCCc2cccc(O)c2)n1 | -7.83%
Cc1nc2c(c(NCCc3nccs3)n1)CCN(CC1CC1)CC2 | -1.38%
C[C@@H]1CN(C2CCN(Cc3cnc(-c4cccs4)nc3)CC2)C[C@H](C)O1 | -13.7%
COCCN(Cc1ccc(C)cc1)Cc1c[nH]cn1 | -42.3%
CC(=O)N[C@H]1CN(S(=O)(=O)N(C)Cc2ccccc2)C[C@@H]1C1CC1 | -144%
CC(C)c1cc(CN(C)C(=O)C(C)N2CCc3ccccc3C2)no1 (configuration not stated) | 4.24%
Nc1nc2c(c(NCc3ccc(C(=O)N4CCCC4)cc3)n1)CCCC2 | 21.1%
COc1ccc(Oc2ccc(C(F)(F)F)cn2)cc1CN1CCCC1 | -5.62%
CC(Oc1ccc2c(c1)OCO2)C(=O)N1CCC(N2CCOCC2)CC1 (configuration not stated) | -13.5%
COc1ccc(C(=O)C2CCCN(Cc3ccncc3)C2)cc1OC (configuration not stated) | -0.677%
COCCN(C)C(=O)c1ccccc1-n1cccn1 | -4.57%
CN(Cc1nccs1)C1CCN(c2cccc(-c3cscn3)c2)CC1 | -1.26%
Cn1ncc2c(N3CCCC4(CCNC4)C3)nc(C(C)(C)C)nc21 (configuration not stated) | -45.8%
COCc1cc(N2CCOC(c3ccc(Cl)c(Cl)c3)C2)ncn1 (configuration not stated) | 0.635%
CCN(C)S(=O)(=O)NC(C)c1cnc(N(C)C2CCCCC2)nc1C (configuration not stated) | -123%
CN(C)CCCNC(=O)c1ccc(N(C)S(C)(=O)=O)cc1Cl | -6.3%
COCC1(C(=O)N[C@H]2CN(c3nnc(C)s3)C[C@@H]2C2CC2)CCC1 | -129%
COc1ccc(-n2ncc(C(C)NC3Cc4ccccc4C3)c2C)cc1 (configuration not stated) | -6.32%

Structure (SMILES) | cytotoxicity at 10 µM
COCCN1CCN(Cc2ccncc2)[C@H]2CS(=O)(=O)C[C@H]21 | -10.2%
CCCN(C(=O)c1ccccn1)c1nc2c(s1)CCc1c-2cnn1C | 6.23%
CC1CN(C)CCN1C(=O)c1ccn(-c2ccccc2)n1 (configuration not stated) | 0.533%
O=C(COCC(F)(F)F)NS(=O)(=O)c1ccc2c(c1)OCCCO2 | -6.8%
CCN(Cc1ccccc1)C(=O)CN1CCCC(Cn2cncn2)C1 (configuration not stated) | 0.421%
Cc1nc(CN(C)C2CCN(CC3CCCCC3)C2)no1 (configuration not stated) | -7.49%
CNC(=O)COc1ccccc1CNC1CCc2ncnn2C1 (configuration not stated) | -13.6%
Cc1cnn(CC2CN(c3ncnc4ccccc34)CCO2)c1 (configuration not stated) | 6.57%
CCn1ncc2c1CCCC2NCC1=Cc2ccccc2OC1 (configuration not stated) | -4.31%
CN1CCCc2cc(CNC(=O)c3ccncc3)ccc21 | 7.03%
Fc1ccc(F)c(CN2CCC(c3cc4ncccc4cn3)CC2)c1 | -5.14%
Cc1ccsc1CN1C[C@@H]2COC[C@]2(CNC(=O)c2ccco2)C1 | -95.5%
C1CCC(CN2Cc3nnn(CC4CC4)c3C(COCC3CC3)C2)C1 (configuration not stated) | 19.7%
CC1N(C)C(=O)COC12CCN(Cc1ccsc1)CC2 (configuration not stated) | -5.24%
Cn1cnc2c1C(COCC1CC1)CN(Cc1ccc3c(c1)OCO3)C2 (configuration not stated) | -12%
COc1ccccc1CN1CC[C@H]2C[C@H](C(=O)N3CCCC3)O[C@H]2C1 | -2.24%
Cn1ccnc1C(=O)N[C@@H]1CN(CC2CCOCC2)[C@@H]2CCCO[C@@H]21 | -97.8%
CN(C)C(=O)CC1CC2(CCN(Cc3ccsc3)CC2)c2ccccc21 (configuration not stated) | 1.13%
COc1no[n+]([O-])c1-c1ccccc1 | 8.2%

Reference: ChEMBL document CHEMBL4513216, “Probing the Open Global Health Chemical Diversity Library for Multistage-Active Starting Points for Next-Generation Antimalarials” (ACS Infect Dis, 2020)
